Published values collected from several papers.
Lines come from different studies, so protocols differ.
Target: Tyrosine-protein kinase receptor UFO (AXL, Homo sapiens, UniProt P30530)
Concentration: 1 µM
One construct used (P30530 26-894): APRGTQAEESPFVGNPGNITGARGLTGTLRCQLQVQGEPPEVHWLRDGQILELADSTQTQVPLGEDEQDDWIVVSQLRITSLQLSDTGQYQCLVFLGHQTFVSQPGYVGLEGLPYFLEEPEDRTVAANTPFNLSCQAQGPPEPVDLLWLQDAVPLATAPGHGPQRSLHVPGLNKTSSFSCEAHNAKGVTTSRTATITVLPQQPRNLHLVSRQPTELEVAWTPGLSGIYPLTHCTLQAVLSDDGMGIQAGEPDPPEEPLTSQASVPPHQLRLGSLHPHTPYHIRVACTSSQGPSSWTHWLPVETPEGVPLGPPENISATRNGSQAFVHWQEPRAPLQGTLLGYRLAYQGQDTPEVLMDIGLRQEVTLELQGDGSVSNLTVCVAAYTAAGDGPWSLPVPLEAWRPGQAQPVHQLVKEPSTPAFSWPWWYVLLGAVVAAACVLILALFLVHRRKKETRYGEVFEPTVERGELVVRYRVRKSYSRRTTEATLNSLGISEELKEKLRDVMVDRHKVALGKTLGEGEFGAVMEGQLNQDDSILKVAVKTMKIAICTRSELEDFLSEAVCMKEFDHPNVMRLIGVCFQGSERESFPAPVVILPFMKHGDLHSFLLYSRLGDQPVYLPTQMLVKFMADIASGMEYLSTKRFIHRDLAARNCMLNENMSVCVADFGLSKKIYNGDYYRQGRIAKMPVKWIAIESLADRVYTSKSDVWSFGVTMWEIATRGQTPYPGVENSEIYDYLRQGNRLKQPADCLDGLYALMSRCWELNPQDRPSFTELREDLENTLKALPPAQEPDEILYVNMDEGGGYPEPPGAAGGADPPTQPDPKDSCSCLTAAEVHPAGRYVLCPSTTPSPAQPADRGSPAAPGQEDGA

| Structure (SMILES) | assay | endpoint | result |
| --- | --- | --- | --- |
| C#Cc1cnc(Nc2ccc(CO)nc2)nc1Nc1ccccc1S(C)(=O)=NC#N (centres unmarked) | enzyme activity, inhibitor | remaining activity | 27.6% |
| CN1CCN(C(=O)c2ccc(NC(=O)Nc3ccc(N(C)c4ccnc(Nc5ccc(CS(C)(=O)=O)cc5)n4)cc3)cc2)CC1 | binding, competition with immobilised ligand | remaining binding | 9.7% |
| Cc1cc(S(=O)(=O)N[C@H]2CC[C@H](CN3CCN(c4ccc(C5CCC(=O)NC5=O)cc4F)CC3)CC2)ccc1Nc1ncc(C(F)(F)F)c(N2CCC[C@](C)(O)C2)n1 (some centres unmarked) | binding, competition with immobilised ligand | remaining binding | 56% |
| C#Cc1cnc(Nc2ccnc(CO)c2)nc1Nc1ccccc1S(C)(=O)=NC#N (centres unmarked) | enzyme activity, inhibitor | remaining activity | 26.1% |
| C=CC(=O)N1CCC([C@@H]2CCNc3c(C(N)=O)c(-c4ccc(Oc5ccccc5)cc4)nn32)CC1 | enzyme activity, inhibitor | inhibition | 0% |
| C[C@H]1CC[C@H](n2c3cnccc3c3cnc(Nc4ccc5c(n4)CCN(C(=O)CO)C5)nc32)CC1 | binding, competition with immobilised ligand | remaining binding | 81% |
| C=CC(=O)N1CCC[C@@H](n2nc(-c3ccc(Oc4ccccc4)cc3)c3c(N)ncnc32)C1 | enzyme activity, inhibitor | inhibition | 34% |
| C[C@]1(O)CCCN(c2nc(Nc3ccc(S(=O)(=O)N[C@H]4CC[C@H](CN5CCN(c6ccc(C7CCC(=O)NC7=O)cc6F)CC5)CC4)cc3Cl)ncc2C(F)(F)F)C1 (some centres unmarked) | binding, competition with immobilised ligand | remaining binding | 98% |
